Results as given in ChEMBL document CHEMBL4371064, “Erythrofordins D and E, two new cassaine-type diterpenes from Erythrophleum suaveolens” (2019).

Tests used:
Assay type in all cases: functional
HT-29 = assay: Growth inhibition of human HT-29 cells incubated for 48 hrs by sulforhodamine B assay; details: HT-29, 48 h; for CC50: read-out: pLC50 (the source's name) (converted); for TGI: read-out: pTGI (converted)
Summary of the method: (§1)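 Run in the NCI-60 human tumour cell line panel with dose-response testing. GI50 was determined for each cell line from its dose-response data.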

COLO 205 = assay: Growth inhibition of human COLO205 cells incubated for 48 hrs by sulforhodamine B assay; details: COLO 205, 48 h; for TGI: read-out: pTGI (converted); summary of the method: as §1
NCI-H322M = assay: Growth inhibition of human NCI-H322M cells incubated for 48 hrs by sulforhodamine B assay; details: for TGI: read-out: pTGI (converted); summary of the method: as §1
PC-3 = assay: Growth inhibition of human PC3 cells incubated for 48 hrs by sulforhodamine B assay; details: PC-3, 48 h; for CC50: read-out: pLC50 (the source's name) (converted); for TGI: read-out: pTGI (converted); summary of the method: as §1
MCF7 = assay: Growth inhibition of human MCF7 cells incubated for 48 hrs by sulforhodamine B assay; details: MCF7, 48 h; for CC50: read-out: pLC50 (the source's name) (converted); for TGI: read-out: pTGI; summary of the method: as §1
UACC-257 = assay: Growth inhibition of human UACC257 cells incubated for 48 hrs by sulforhodamine B assay; details: UACC-257, 48 h; for TGI: read-out: pTGI (converted)
Summary of the method: (§2)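 Tested in the NCI 60-human-tumour-cell-line screen using the five-dose format. GI₅₀ was derived from each cell line's dose-response. TGI and LC₅₀ were derived from the same dose-response data.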

786-0 = assay: Growth inhibition of human 786-0 cells incubated for 48 hrs by sulforhodamine B assay; details: 786-0, 48 h; for TGI: read-out: pTGI (converted); summary of the method: as §1
SNB-19 = assay: Growth inhibition of human SNB19 cells incubated for 48 hrs by sulforhodamine B assay; details: SNB-19, 48 h; for TGI: read-out: pTGI (converted); summary of the method: as §1
NCI/ADR-RES = assay: Growth inhibition of human NCI/ADR-RES cells incubated for 48 hrs by sulforhodamine B assay; details: for CC50: read-out: pLC50 (the source's name) (converted); for TGI: read-out: pTGI (converted); summary of the method: as §1
NCI-H460 = assay: Growth inhibition of human NCI-H460 cells incubated for 48 hrs by sulforhodamine B assay; details: NCI-H460, 48 h; for TGI: read-out: pTGI (converted); summary of the method: as §1
DU-145 = assay: Growth inhibition of human DU145 cells incubated for 48 hrs by sulforhodamine B assay; details: DU-145, 48 h; for TGI: read-out: pTGI (converted); summary of the method: as §1
T47D = assay: Growth inhibition of human T47D cells incubated for 48 hrs by sulforhodamine B assay; details: for TGI: read-out: pTGI (converted); summary of the method: as §2
TK-10 = assay: Growth inhibition of human TK10 cells incubated for 48 hrs by sulforhodamine B assay; details: TK-10, 48 h; for TGI: read-out: pTGI (converted); summary of the method: as §2
RXF 393 = assay: Growth inhibition of human RXF393 cells incubated for 48 hrs by sulforhodamine B assay; details: RXF 393, 48 h; for CC50: read-out: pLC50 (the source's name) (converted); for TGI: read-out: pTGI (converted); summary of the method: as §1
SK-MEL-2 = assay: Growth inhibition of human SK-MEL-2 cells incubated for 48 hrs by sulforhodamine B assay; details: SK-MEL-2, 48 h; for TGI: read-out: pTGI (converted); summary of the method: as §1
Hs-578T = assay: Growth inhibition of human Hs578T cells incubated for 48 hrs by sulforhodamine B assay; details: for TGI: read-out: pTGI (converted); summary of the method: as §1
MOLT-4 = assay: Growth inhibition of human MOLT4 cells incubated for 48 hrs by sulforhodamine B assay; details: MOLT-4, 48 h; for TGI: read-out: pTGI (converted); summary of the method: as §1
OVCAR-4 = assay: Growth inhibition of human OVCAR4 cells incubated for 48 hrs by sulforhodamine B assay; details: OVCAR-4, 48 h; for TGI: read-out: pTGI (converted); summary of the method: as §1
M14 = assay: Growth inhibition of human M14 cells incubated for 48 hrs by sulforhodamine B assay; details: M14, 48 h; for TGI: read-out: pTGI (converted); summary of the method: as §1
HOP-92 = assay: Growth inhibition of human HOP92 cells incubated for 48 hrs by sulforhodamine B assay; details: HOP-92, 48 h; for TGI: read-out: pTGI (converted); summary of the method: as §1
EKVX = assay: Growth inhibition of human EKVX cells incubated for 48 hrs by sulforhodamine B assay; details: for TGI: read-out: pTGI (converted); summary of the method: as §1
OVCAR-5 = assay: Growth inhibition of human OVCAR5 cells incubated for 48 hrs by sulforhodamine B assay; details: OVCAR-5, 48 h; for TGI: read-out: pTGI (converted); summary of the method: as §1
SNB-75 = assay: Growth inhibition of human SNB75 cells incubated for 48 hrs by sulforhodamine B assay; details: SNB-75, 48 h; for TGI: read-out: pTGI (converted); summary of the method: as §1
NCI-H226 = assay: Growth inhibition of human NCI-H226 cells incubated for 48 hrs by sulforhodamine B assay; details: NCI-H226, 48 h; for TGI: read-out: pTGI (converted); summary of the method: as §1
MDA-MB-231 = assay: Growth inhibition of human MDA-MB-231 cells incubated for 48 hrs by sulforhodamine B assay; details: MDA-MB-231, 48 h; for TGI: read-out: pTGI (converted); summary of the method: as §1
MDA-MB-435 = assay: Growth inhibition of human MDA-MB-435 cells incubated for 48 hrs by sulforhodamine B assay; details: MDA-MB-435, 48 h; for TGI: read-out: pTGI (converted); summary of the method: as §1
HL-60(TB) = assay: Growth inhibition of human HL-60(TB) cells incubated for 48 hrs by sulforhodamine B assay; details: HL-60, 48 h; for TGI: read-out: pTGI (converted)
Summary of the method: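 Run within the NCI-60 human tumour cell line panel as a dose-response screen. For each cell line the readouts are GI50, TGI and LC50. Per-line log values also feed a mean-graph analysis, in which the arithmetic mean of the log values across all lines is subtracted from each line's log value.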

SF-539 = assay: Growth inhibition of human SF539 cells incubated for 48 hrs by sulforhodamine B assay; details: SF-539, 48 h; for TGI: read-out: pTGI (converted); summary of the method: as §1
CCRF-CEM = assay: Growth inhibition of human CCRF-CEM cells incubated for 48 hrs by sulforhodamine B assay; details: for TGI: read-out: pTGI (converted); summary of the method: as §1

## COC(=O)/C=C1\CC[C@H]2[C@@H](CC(=O)[C@H]3C(C)(C)C(=O)CC[C@]23C)[C@H]1C
HT-29
  GI50: 0.955 µM
  CC50: 12.9 µM
  TGI: 2.45 µM
COLO 205
  GI50: 1.23 µM
  LC50: > 34.7 µM
  TGI: 5.37 µM
NCI-H322M
  GI50: 0.813 µM
  LC50: 27.5 µM
  TGI: 2.51 µM
PC-3
  GI50: 0.933 µM
  CC50: > 34.7 µM
  TGI: 2.75 µM
MCF7
  GI50: 0.955 µM
  CC50: > 34.7 µM
  TGI: > 34.7 µM
UACC-257
  GI50: 0.891 µM
  LC50: 18.6 µM
  TGI: 2.45 µM
786-0
  GI50: 0.676 µM
  LC50: 3.16 µM
  TGI: 1.45 µM
SNB-19
  GI50: 1.2 µM
  LC50: 12.9 µM
  TGI: 4.47 µM
NCI/ADR-RES
  GI50: 0.741 µM
  CC50: > 34.7 µM
  TGI: 1.91 µM
NCI-H460
  GI50: 0.17 µM
  LC50: 2.14 µM
  TGI: 0.661 µM
DU-145
  GI50: 0.575 µM
  LC50 (concentration killing 50% of cells): 1.95 µM
  TGI: 1.05 µM
T47D
  GI50: 1 µM
  LC50: > 34.7 µM
  TGI: 2.95 µM
TK-10
  GI50: 0.794 µM
  LC50 (lethal concentration killing 50% of cells): 14.8 µM
  TGI: 2.4 µM
RXF 393
  GI50: 0.776 µM
  CC50: > 34.7 µM
  TGI: 2.57 µM
SK-MEL-2
  GI50: 1.05 µM
  LC50 (concentration killing 50% of cells): > 34.7 µM
  TGI: 4.47 µM
Hs-578T
  GI50: 0.417 µM
  LC50: > 34.7 µM
  TGI: 1.66 µM
MOLT-4
  GI50: 0.195 µM
  LC50: > 34.7 µM
  TGI: 1.15 µM
OVCAR-4
  GI50: 0.676 µM
  LC50: 5.75 µM
  TGI: 1.62 µM
M14
  GI50: 1.15 µM
  LC50: 20 µM
  TGI: 4.27 µM
HOP-92
  GI50: 1 µM
  LC50: > 34.7 µM
  TGI: 3.47 µM
EKVX
  GI50: 0.407 µM
  LC50: 1.91 µM
  TGI: 0.871 µM
OVCAR-5
  GI50: 0.776 µM
  LC50: 21.4 µM
  TGI: 2.34 µM
SNB-75
  GI50: 0.55 µM
  LC50 (concentration killing 50% of cells): 2.63 µM
  TGI: 1.2 µM
NCI-H226
  GI50: 0.617 µM
  LC50: 2.63 µM
  TGI: 1.29 µM
MDA-MB-231
  GI50: 1.48 µM
  LC50: > 34.7 µM
  TGI: 7.94 µM
MDA-MB-435
  GI50: 1.07 µM
  LC50: 20.4 µM
  TGI: 3.8 µM
HL-60(TB)
  GI50: 0.977 µM
  LC50: > 34.7 µM
  TGI: 2.75 µM
SF-539
  GI50: 0.575 µM
  LC50: 2.09 µM
  TGI: 1.1 µM
CCRF-CEM
  GI50: 0.708 µM
  LC50: > 34.7 µM
  TGI: 2.29 µM

## COC(=O)/C=C1\CC[C@H]2[C@@H](CC(=O)[C@H]3C(C)(C)[C@@H](O)CC[C@]23C)[C@H]1C
HT-29
  GI50: 2.24 µM
  CC50: > 34.7 µM
  TGI: 10.7 µM
COLO 205
  GI50: 10.5 µM
  LC50: > 34.7 µM
  TGI: > 34.7 µM
NCI-H322M
  GI50: 1.35 µM
  LC50: > 34.7 µM
  TGI: 9.55 µM
PC-3
  GI50: 3.16 µM
  CC50: > 34.7 µM
  TGI: 15.8 µM
MCF7
  GI50: 1.62 µM
  CC50: > 34.7 µM
  TGI: > 34.7 µM
UACC-257
  GI50: 6.03 µM
  LC50: > 34.7 µM
  TGI: 16.2 µM
786-0
  GI50: 1.12 µM
  LC50: 24.5 µM
  TGI: 4.27 µM
SNB-19
  GI50: 9.33 µM
  LC50: > 34.7 µM
  TGI: > 34.7 µM
NCI/ADR-RES
  GI50: 1.2 µM
  CC50: > 34.7 µM
  TGI: 6.61 µM
NCI-H460
  GI50: 0.776 µM
  LC50: 5.13 µM
  TGI: 1.74 µM
DU-145
  GI50: 0.776 µM
  LC50 (concentration killing 50% of cells): 4.79 µM
  TGI: 1.74 µM
T47D
  GI50: 5.37 µM
  LC50: > 34.7 µM
  TGI: 21.9 µM
TK-10
  GI50: 1.48 µM
  LC50 (lethal concentration killing 50% of cells): > 34.7 µM
  TGI: 7.94 µM
RXF 393
  GI50: 0.933 µM
  CC50: > 34.7 µM
  TGI: 3.31 µM
SK-MEL-2
  GI50: 7.41 µM
  LC50 (concentration killing 50% of cells): > 34.7 µM
  TGI: 28.8 µM
Hs-578T
  GI50: 0.955 µM
  LC50: > 34.7 µM
  TGI: 3.39 µM
MOLT-4
  GI50: 0.813 µM
  LC50: > 34.7 µM
  TGI: 2.14 µM
OVCAR-4
  GI50: 3.72 µM
  LC50: > 34.7 µM
  TGI: 12.3 µM
M14
  GI50: 10 µM
  LC50: > 34.7 µM
  TGI: > 34.7 µM
HOP-92
  GI50: 5.75 µM
  LC50: > 34.7 µM
  TGI: 23.4 µM
EKVX
  GI50: 0.871 µM
  LC50: 11 µM
  TGI: 2.69 µM
OVCAR-5
  GI50: 5.89 µM
  LC50: > 34.7 µM
  TGI: 17.4 µM
SNB-75
  GI50: 1.1 µM
  LC50 (concentration killing 50% of cells): 23.4 µM
  TGI: 6.46 µM
NCI-H226
  GI50: 4.79 µM
  LC50: 25.1 µM
  TGI: 11 µM
MDA-MB-231
  GI50: 10.2 µM
  LC50: > 34.7 µM
  TGI: > 34.7 µM
MDA-MB-435
  GI50: 8.51 µM
  LC50: > 34.7 µM
  TGI: > 34.7 µM
HL-60(TB)
  GI50: 5.37 µM
  LC50: > 34.7 µM
  TGI: 21.4 µM
SF-539
  GI50: 1.35 µM
  LC50: 16.2 µM
  TGI: 5.5 µM
CCRF-CEM
  GI50: 1.15 µM
  LC50: > 34.7 µM
  TGI: 7.59 µM
